According to ChEMBL document CHEMBL3580656, “Chrodrimanins I and J from the Antarctic Moss-Derived Fungus Penicillium funiculosum GWT2-24” (J Nat Prod, 2015):

Tests used:
K562 = experiment: Cytotoxicity against human K562 cells by sulforhodamine B assay; assay type: functional, cell-based
Outline: (§1)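 Four human lines tested (K562, HL-60, HeLa, A-549) with adriamycin as positive control. Potency is expressed as IC50.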

HL-60 = experiment: Cytotoxicity against human HL60 cells by sulforhodamine B assay; assay type: functional, cell-based; outline: as §1
HeLa = experiment: Cytotoxicity against human HeLa cells by sulforhodamine B assay; assay type: functional, cell-based; outline: as §1
A549 = experiment: Cytotoxicity against human A549 cells by sulforhodamine B assay; assay type: functional, cell-based; outline: as §1
Staphylococcus aureus = experiment: Antibacterial activity against Staphylococcus aureus; assay type: functional
Escherichia coli = experiment: Antibacterial activity against Escherichia coli; assay type: functional
Influenza A virus = experiment: Antiviral activity against influenza A virus (A/Puerto Rico/8/34(H1N1)) infected in MDCK cells incubated for 48 hrs assessed as inhibition of virus-induced cytopathic effect by crystal violet staining assay; assay type: functional, organism-based; settings: A/Puerto Rico/8/1934(H1N1)
Outline: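 Ribavirin served as the positive control. The value is reported as an IC50 in μM.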

Row | Compound | IC50 (K562) | IC50 (HL-60) | IC50 (HeLa) | IC50 (A549) | MIC (Staphylococcus aureus) | MIC (Escherichia coli) | IC50 (Influenza A virus)
1 | CC1(C)C(=O)CC[C@@]2(C)[C@H]1CC[C@]1(C)Oc3cc(O)c4c(c3C[C@@H]21)C[C@@H](O)CC4=O | > 50 µM | > 50 µM | > 50 µM | > 50 µM | > 600 µg/mL | > 600 µg/mL | > 200 µM
2 | CC1(C)C(=O)C=C[C@@]2(C)[C@H]1CC[C@]1(C)Oc3cc(O)c4c(c3C[C@@H]21)C[C@@H](O)CC4=O | > 50 µM | > 50 µM | > 50 µM | > 50 µM | > 600 µg/mL | > 600 µg/mL | > 200 µM
3 | C[C@@H]1Cc2c3c(cc(O)c2C(=O)O1)O[C@@]1(C)[C@@H](O)C[C@H]2C(C)(C)C(=O)C=C[C@]2(C)[C@@H]1C3 | > 50 µM | > 50 µM | > 50 µM | > 50 µM | > 600 µg/mL | > 600 µg/mL | 21 µM
4 | C[C@H]1OC(=O)c2c(O)cc3c(c2[C@H]1O)C[C@H]1[C@@]2(C)C=CC(=O)C(C)(C)[C@@H]2C[C@H](O)[C@]1(C)O3 | > 50 µM | > 50 µM | > 50 µM | > 50 µM | > 600 µg/mL | > 600 µg/mL | > 200 µM
5 | CC(=O)O[C@@H]1c2c3c(cc(O)c2C(=O)O[C@@H]1C)O[C@@]1(C)[C@@H](O)C[C@H]2C(C)(C)C(=O)C=C[C@]2(C)[C@@H]1C3 | > 50 µM | > 50 µM | > 50 µM | > 50 µM | > 600 µg/mL | > 600 µg/mL | 55 µM
6 | C[C@@H]1Cc2c3c(cc(O)c2C(=O)O1)O[C@@]1(C)[C@@H](O)C[C@H]2C(C)(C)[C@@H](O)CC[C@]2(C)[C@@H]1C3 | > 50 µM | > 50 µM | > 50 µM | > 50 µM | > 600 µg/mL | > 600 µg/mL | 57 µM
7 | C[C@@H]1Cc2c3c(cc(O)c2C(=O)O1)O[C@@]1(C)[C@@H](O)C[C@H]2C(C)(C)C(=O)CC[C@]2(C)[C@@H]1C3 | > 50 µM | > 50 µM | > 50 µM | > 50 µM | > 600 µg/mL | > 600 µg/mL | > 200 µM
